Data reported in ChEMBL document CHEMBL4680104, “Structure-Based Optimization of Small-Molecule Inhibitors for the β-Catenin/B-Cell Lymphoma 9 Protein-Protein Interaction” (J Med Chem, 2018).
The source made the active and inactive calls. The calls are words filed in the database; no cut-off is given here.

Key:
[1] = Effect on HPRT mRNA expression in human SW480 cells at 8 uM incubated for 24 hrs by qPCR analysis relative to control; format: ADME, cell-based; details: read-out: FC
Summary of the method: (§1)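 SW480 cells at 1 × 10^6/mL were treated with inhibitor for 24 h. Total RNA was extracted with TRIzol and cDNA made by first-strand synthesis. SYBR green qPCR used human HPRT primers, with CT values normalised to GAPDH as internal reference. Performed in triplicate.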

[2] = Effect on HPRT mRNA expression in human SW480 cells at 50 uM incubated for 24 hrs by qPCR analysis relative to control; format: ADME, cell-based; details: read-out: FC; summary of the method: as §1
[3] = Effect on HPRT mRNA expression in human SW480 cells at 100 uM incubated for 24 hrs by qPCR analysis relative to control; format: ADME, cell-based; details: read-out: FC; summary of the method: as §1
[4] = tested on: SW480; assay: Effect on E-cadherin-bound beta-catenin levels in human SW480 cells at 25 to 100 uM incubated for 24 hrs by Western blot analysis; format: functional, cell-based; details: dose 25-100 µM
Summary of the method: (§2)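 SW480 cells at 1 × 10^6 cells/mL were treated with a range of inhibitor concentrations for 24 h. Cells were lysed in Tris/NaCl/NP-40/deoxycholate/SDS buffer with protease inhibitors. Lysates were run on 8% SDS-PAGE and blotted to nitrocellulose. Blots were probed overnight at 4 °C for total β-catenin (mostly the E-cadherin-bound pool), active β-catenin (dephosphorylated S37/T41), cyclin D1, c-myc and β-tubulin. Detection used infrared secondary antibodies. Duplicate.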

[5] = Drug level in human HCT-116 cells assessed as per million cells at 50 uM incubated for 6 hrs at 37 degC in presence of DMEM media with 10% FBS; format: ADME, cell-based; details: hct-116, 6 h
Summary of the method: (§3)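 Cells were incubated with 50 μM compound for 6 h in 5 mL DMEM with 10% FBS, at 37 °C or at 4 °C. Cell-bound compound was quantified by a previously described method and expressed as nmol per million cells. The 4 °C incubation was used to estimate binding to the cell membrane through nonspecific association.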

[6] = Effect on HPRT mRNA expression in human SW480 cells at 25 uM incubated for 24 hrs by qPCR analysis relative to control; format: ADME, cell-based; details: read-out: FC; summary of the method: as §1
[7] = target: T1, beta-catenin-B-cell lymphoma 9 protein complex (Homo sapiens) (UniProt P35222+O00512); assay: Inhibition of protein interaction between full-length beta-catenin (unknown origin) / full-length BCL9 (unknown origin) in human HCT-116 cell lysates incubated for 4 hrs by co-immunoprecipitation assay; format: subcellular
Summary of the method: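 HCT116 cells were lysed in 50 mM Tris pH 7.4, 150 mM NaCl, 1% NP-40, 2 mM EDTA and protease inhibitors. Lysates were incubated with a range of inhibitor concentrations for 4 h at 4 °C and precleared on protein A/G agarose. β-Catenin was immunoprecipitated overnight at 4 °C and captured on A/G beads for 3 h. Beads were washed five times and run on 8% SDS-PAGE. Blots were probed for BCL9 and E-cadherin.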

[8] = Inhibition of protein interaction between C-terminal 6x-histidine tagged full-length beta-catenin (1 to 781 residues) (unknown origin)/N-terminal biotinylated human E-cadherin (824 to 877 residues) incubated for 1 hr by Alpha-screen competitive inhibition assay
Summary of the method: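 Full-length β-catenin (residues 1–781) with a C-terminal His6 tag was expressed in E. coli BL21(DE3) after IPTG induction at 20 °C. It was purified by Ni-NTA, anion-exchange and size-exclusion chromatography. For the assay, 40 nM β-catenin was preincubated for 30 min at 4 °C with 5 nM biotinylated BCL9 or 10 nM biotinylated E-cadherin. Inhibitor was then added for 1 h at 4 °C, followed by 10 μg/mL donor and acceptor beads for 1 h at 4 °C. IC50 was obtained by nonlinear fit and converted to Ki by the Nikolovska-Coleska method. Triplicate, mean ± SD.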

[9] = tested on: SW480; assay: Cytotoxic activity in human SW480 cells at 800 uM incubated for 4 hrs by LDH release assay; format: cell-based; details: sw480, 4 h
Summary of the method: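 SW480 cells were seeded at 2 × 10^4 cells/well and kept overnight at 37 °C. They were then exposed to a range of inhibitor concentrations for 4 h. LDH in the culture supernatant was measured with a diagnostic kit by absorbance at 490 nm. Percent cytotoxicity was calculated from experimental release against maximum release, with background subtracted. Run in triplicate.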

[10] = target: T1, beta-catenin-B-cell lymphoma 9 protein complex (Homo sapiens); assay: Inhibition of protein interaction between full-length beta-catenin (unknown origin) / full-length BCL9 (unknown origin) in human HCT-116 cells incubated for 24 hrs by co-immunoprecipitation assay; format: cell-based
Summary of the method: (§4)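 Intact HCT116 cells at 1 × 10^6/mL were treated with a range of inhibitor concentrations for 24 h. They were then lysed in Tris pH 7.4/NaCl/NP-40/EDTA buffer with protease inhibitors and precleared on A/G agarose. Anti-β-catenin immunoprecipitation ran overnight at 4 °C, with A/G capture for 3 h and five washes. Samples were run on 8% SDS-PAGE and immunoblotted for BCL9 and E-cadherin.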

[11] = Drug level in human HCT-116 cells assessed as per million cells at 50 uM incubated for 6 hrs at 4 degC in presence of DMEM media with 10% FBS; format: ADME, cell-based; details: hct-116, 6 h; summary of the method: as §3
[12] = tested on: HCT-116; assay: Inhibition of protein interaction between full-length beta-catenin (unknown origin) / full-length E-cadherin (unknown origin) in human HCT-116 cells incubated for 24 hrs by co-immunoprecipitation assay; format: cell-based; summary of the method: as §4
[13] = target: T1, beta-catenin-B-cell lymphoma 9 protein complex (Homo sapiens); assay: Inhibition of protein interaction between beta-catenin /BCL9 in human SW480 cells assessed as reduction in Wnt target genes by measuring c-Myc protein expression at 25 to 100 uM incubated for 24 hrs by Western blot analysis; format: cell-based; details: dose 25-100 µM; summary of the method: as §2
[14] = tested on: SW480; assay: Effect on E-cadherin-bound beta-catenin levels in human SW480 cells at 2 to 8 uM incubated for 24 hrs by Western blot analysis; format: functional, cell-based; details: dose 2-8 µM; summary of the method: as §2
[15] = target: T1, beta-catenin-B-cell lymphoma 9 protein complex (Homo sapiens); assay: Inhibition of protein interaction between beta-catenin /BCL9 in human SW480 cells assessed as reduction in Wnt target genes by measuring cyclin D1 protein expression at 2 to 8 uM incubated for 24 hrs by Western blot analysis; format: cell-based; details: dose 2-8 µM; summary of the method: as §2

Compound: Cc1cc(F)ccc1-c1cc(NC(=O)c2ccc(O[C@H]3CCNC3)c(-c3ccc(F)c(F)c3)c2)ccc1O[C@H]1CCNC1.Cl.Cl
- fold induction at 8 µM [1]: 0.124

Compound: Cl.Cl.O=C(Nc1ccc(O[C@@H]2CCNC2)c(-c2cccc(-c3nn[nH]n3)c2)c1)c1ccc(O[C@H]2CCNC2)c(-c2ccc(F)c(F)c2)c1
- fold induction at 50 µM [2]: 0.979
- fold induction at 100 µM [3]: 0.969
- Activity [4]: inactive
- Drug uptake [5]: 6.6 nmol
- fold induction at 25 µM [6]: 0.99
- inhibition [7]: Dose-dependent effect
- Ki [8]: > 915 µM
- Activity [9]: Non-Toxic
- inhibition [10]: Dose-dependent effect
- Drug uptake [11]: 5.1 nmol
- inhibition [12]: inactive
- inhibition [13]: Active

Compound: Cl.Cl.O=C(Nc1ccc(O[C@H]2CCNC2)c(-c2ccc(F)cc2)c1)c1ccc(O[C@H]2CCNC2)c(-c2ccc3ccsc3c2)c1
- Activity [14]: inactive
- inhibition [15]: Active
